The text below walks through data of ChEMBL document CHEMBL1781887, “Sulfoximine-substituted trifluoromethylpyrimidine analogs as inhibitors of proline-rich tyrosine kinase 2 (PYK2) show reduced hERG activity” (Bioorg Med Chem Lett, 2009).

The target in one data set is hERG (KCNH2) (Homo sapiens, UniProt Q12809). Briefly: Inhibition of [3H]dofetilide binding to human ERG expressed in HEK293 cells at 10 uM. It counts as cell-based. Particulars: HEK293 cells that express human ERG, probe [3H]dofetilide.
Sequence of hERG (KCNH2) (Q12809 whole entry): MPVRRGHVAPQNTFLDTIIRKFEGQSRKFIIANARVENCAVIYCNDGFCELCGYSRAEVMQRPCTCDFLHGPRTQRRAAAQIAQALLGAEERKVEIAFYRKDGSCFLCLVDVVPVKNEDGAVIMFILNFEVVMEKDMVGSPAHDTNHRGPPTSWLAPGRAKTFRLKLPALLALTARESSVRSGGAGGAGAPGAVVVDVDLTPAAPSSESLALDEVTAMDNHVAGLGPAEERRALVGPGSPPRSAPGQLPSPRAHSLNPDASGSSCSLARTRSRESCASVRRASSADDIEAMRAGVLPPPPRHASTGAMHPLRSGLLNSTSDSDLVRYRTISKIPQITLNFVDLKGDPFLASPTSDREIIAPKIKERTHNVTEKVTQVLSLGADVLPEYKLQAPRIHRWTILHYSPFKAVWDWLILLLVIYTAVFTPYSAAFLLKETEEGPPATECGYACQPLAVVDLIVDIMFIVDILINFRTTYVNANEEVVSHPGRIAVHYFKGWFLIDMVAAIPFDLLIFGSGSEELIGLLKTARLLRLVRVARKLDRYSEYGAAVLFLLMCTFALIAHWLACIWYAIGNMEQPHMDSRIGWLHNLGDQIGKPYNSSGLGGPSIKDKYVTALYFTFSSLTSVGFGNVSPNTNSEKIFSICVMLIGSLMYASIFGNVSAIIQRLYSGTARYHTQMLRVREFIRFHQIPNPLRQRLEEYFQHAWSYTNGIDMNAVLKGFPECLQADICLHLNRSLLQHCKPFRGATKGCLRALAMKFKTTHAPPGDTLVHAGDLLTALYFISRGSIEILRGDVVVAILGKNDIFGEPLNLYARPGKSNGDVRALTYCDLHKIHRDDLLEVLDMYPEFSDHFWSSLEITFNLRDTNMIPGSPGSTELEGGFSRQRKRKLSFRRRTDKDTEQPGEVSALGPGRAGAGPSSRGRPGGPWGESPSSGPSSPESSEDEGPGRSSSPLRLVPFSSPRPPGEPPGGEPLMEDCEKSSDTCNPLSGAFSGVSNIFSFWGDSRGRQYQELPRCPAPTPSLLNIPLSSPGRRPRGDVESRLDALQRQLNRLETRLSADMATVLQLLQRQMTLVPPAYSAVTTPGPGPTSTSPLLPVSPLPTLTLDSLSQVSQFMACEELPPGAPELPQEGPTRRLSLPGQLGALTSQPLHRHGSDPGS
Data set [1] can be described thus: (§1) Apparent permeability from apical to basolateral side of MDCK cells. It counts as ADME, cell-based, Canis lupus familiaris. Particulars: dog. The procedure, abridged:
(§2)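 Madin–Darby canine kidney cell monolayers. Permeability measured in the apical-to-basolateral direction and reported as Papp.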

Data set [2] in a line: Hepatic extraction ratio in human liver microsomes. Particulars: read-out: ERH. Format: ADME, Microsome.
Data set [3] deals with T1, Protein-tyrosine kinase 2-beta (Homo sapiens, UniProt Q14289). The data set is described as follows: Inhibition of PYK2 assessed as reduction in peptide substrate phosphorylation by fluorimetric method.
T1 sequence (Q14289 whole entry): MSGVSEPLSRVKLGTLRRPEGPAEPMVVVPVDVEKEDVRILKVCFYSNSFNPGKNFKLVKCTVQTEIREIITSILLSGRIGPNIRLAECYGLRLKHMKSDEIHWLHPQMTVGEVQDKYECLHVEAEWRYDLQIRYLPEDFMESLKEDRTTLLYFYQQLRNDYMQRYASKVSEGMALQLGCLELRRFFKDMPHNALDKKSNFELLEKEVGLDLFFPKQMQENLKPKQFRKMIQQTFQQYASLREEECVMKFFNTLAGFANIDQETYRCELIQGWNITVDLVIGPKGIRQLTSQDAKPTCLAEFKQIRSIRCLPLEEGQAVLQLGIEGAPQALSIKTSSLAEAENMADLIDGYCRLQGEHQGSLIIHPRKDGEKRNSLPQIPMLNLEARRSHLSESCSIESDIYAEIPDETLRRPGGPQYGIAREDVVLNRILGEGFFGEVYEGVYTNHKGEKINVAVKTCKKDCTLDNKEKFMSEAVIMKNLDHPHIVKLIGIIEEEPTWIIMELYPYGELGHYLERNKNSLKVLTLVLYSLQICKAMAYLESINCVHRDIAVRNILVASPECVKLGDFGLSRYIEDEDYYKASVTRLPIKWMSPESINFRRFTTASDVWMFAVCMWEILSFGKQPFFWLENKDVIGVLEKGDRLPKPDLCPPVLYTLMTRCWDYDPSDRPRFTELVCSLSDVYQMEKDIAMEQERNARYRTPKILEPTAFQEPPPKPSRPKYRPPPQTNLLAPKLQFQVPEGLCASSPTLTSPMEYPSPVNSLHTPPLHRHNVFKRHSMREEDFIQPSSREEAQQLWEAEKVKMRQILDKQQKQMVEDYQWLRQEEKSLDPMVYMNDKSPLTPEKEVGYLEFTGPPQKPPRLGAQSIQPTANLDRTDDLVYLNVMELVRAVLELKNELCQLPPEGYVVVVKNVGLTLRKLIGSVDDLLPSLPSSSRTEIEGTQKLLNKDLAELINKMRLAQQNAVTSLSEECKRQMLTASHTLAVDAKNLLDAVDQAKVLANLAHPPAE
Data set [4] addresses T1, Protein-tyrosine kinase 2-beta. The data set is described as follows: Inhibition of PYK2 by PYK2-LI-COR cellular assay.
Data set [5] can be described thus: Clearance in Sprague-Dawley rat at 1 mg/kg, iv. It counts as ADME, organism-based. Also noted: dose 1 mg/kg, route intravenous. Particulars: in vivo. The procedure, abridged:
(§3)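 Sprague–Dawley rats given 1.0 mg/kg iv. CL and Vdss obtained by non-compartmental fit of the plasma concentration–time profiles. Values are means of two experiments.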

A short description of data set [6]: Fraction unbound in rat plasma at 1 ug/mL. It counts as ADME, cell-free. The procedure, abridged: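 Rat plasma protein binding measured in vivo at a drug concentration of 1 μg/mL. Result expressed as fraction unbound (fu).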
Data set [7] in a line: Mean residence time in Sprague-Dawley rat. It counts as ADME, organism-based. To be noted: in vivo.
Data set [8] is described as follows: Volume of distribution at steady state in Sprague-Dawley rat at 1 mg/kg, iv. It counts as ADME, organism-based. Also noted: dose 1 mg/kg, route intravenous. Particulars: in vivo, read-out: Vdss. Summed up:
as §3

The nature of data set [9]: Lipophilicity, log D of the compound at pH 7.4. Particulars: buffer. It counts as physicochemical.
The test system of a further data set is MDCK. Described as §1. Format: ADME, cell-based, Canis lupus familiaris. To be noted: dog. Summed up: as §2
Data set [10] in a line: Cmax in Sprague-Dawley rat at 10 mg/kg, po. Format: ADME, organism-based. Also on record: dose 10 mg/kg, route oral. Particulars: in vivo. The procedure, abridged:
(§4)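 Sprague–Dawley rats given a single 10 mg/kg oral dose. Cmax and AUCinf taken from the plasma concentration–time profile. Cave calculated as AUCinf divided by the dosing interval in h. Free concentration refers to the unbound fraction in plasma. Values are means of two experiments.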

Data set [11] can be described thus: AUC (infinity) in Sprague-Dawley rat at 10 mg/kg, po. It counts as ADME, organism-based. Also on record: time infinity, dose 10 mg/kg, route oral. To be noted: plasma. Summed up:
as §4

The nature of data set [12]: Oral bioavailability in Sprague-Dawley rat at 10 mg/kg, po. It counts as ADME, organism-based. To be noted: in vivo.
A further data set concerns Rattus norvegicus. Briefly: Average free plasma concentration in Sprague-Dawley rat at 10 mg/kg, po. Format: ADME, organism-based. Also on record: dose 10 mg/kg, route oral. To be noted: in vivo. The procedure, abridged: as §4

Where only a bound is given, the exact number is not on record here.

One may read the inhibition as the percentage by which the read-out fell short of the control. Read a low inhibition as little suppression. The term Papp A→B denotes the apparent permeability from the apical to the basolateral side of a cell layer. Consider `CN(C)[C@@H]1CCC[C@H]1Nc1nc(Nc2ccc(S(=O)(=O)NC3CC3)cc2)ncc1C(F)(F)F`, for which, at hERG (KCNH2), the inhibition at 10 µM was found to be 76%. Moreover, in data set [1], the Papp A→B was found to be 4.8 ×10⁻⁶ cm/s.
Usually IC50 stands for the concentration that gives 50% inhibition. Regarding `CC[S+]([O-])(=NC)c1ccc(Nc2ncc(C(F)(F)F)c(N[C@@H]3CCC[C@H]3N(C)C)n2)cc1` (stereo partly drawn), the hepatic extraction ratio in data set [2] was found to be 0.58. Besides, the IC50 in data set [3] was 0.021 µM; in data set [4], 0.024 µM. The molecule also came in with an inhibition at 10 µM on hERG (KCNH2) of 2%. Moreover, the Papp A→B in data set [1] came out at 7.8 ×10⁻⁶ cm/s.
Turning to `CN(c1ccccc1CNc1nc(Nc2ccc3c(c2)CC(=O)N3)ncc1C(F)(F)F)S(C)(=O)=O`, the inhibition at 10 µM on hERG (KCNH2) amounted to 41%. Besides, in data set [1], the Papp A→B was found to be 9.2 ×10⁻⁶ cm/s.
Regarding `CNS(=O)(=O)c1ccc(Nc2ncc(C(F)(F)F)c(N[C@@H]3CCC[C@H]3N(C)C)n2)cc1`, at 10 µM the inhibition at hERG (KCNH2) was 50%. The Papp A→B in data set [1] was 5.3 ×10⁻⁶ cm/s.
For orientation: clearance means a measure of how efficiently the substance is removed, as volume per time. A lower clearance goes with a low capacity for elimination. What is called fraction unbound is the share of the substance not bound to proteins or other matrix. Read a low fraction unbound as little free substance. As a reminder, the MRT is a mean duration of stay, worked out from the concentration-time curve. By logD is commonly meant the decadic logarithm of the distribution of all forms, ionised or not, between an organic phase and buffer at a given pH. The low end stands for lower lipophilicity, the high end for higher lipophilicity. In turn, `CN(C)[C@@H]1CCC[C@H]1Nc1nc(Nc2ccc(S(C)(=O)=O)cc2)ncc1C(F)(F)F` registered a clearance in [5] of 42 mL/min/kg. The apparent permeability from apical to basolateral (Papp A→B) in data set [1] turned out to be 9.5 ×10⁻⁶ cm/s. This molecule displayed a free fraction (fraction unbound) at 1 ug/mL in data set [6] of 0.3. In addition, in data set [7], the mean residence time (MRT) came out at 3.7 h. Besides, in data set [8], the Vd worked out at 13 L/kg. This molecule showed a logD in [9] of 1.5.
For the molecule `CN=[S+](C)([O-])c1ccc(Nc2ncc(C(F)(F)F)c(N[C@@H]3CCC[C@H]3N(C)C)n2)cc1` (mixture of isomers), the apparent permeability from apical to basolateral (Papp A→B) in [1] came to 4.4 ×10⁻⁶ cm/s.
For the molecule `CCN=[S+](C)([O-])c1ccc(Nc2ncc(C(F)(F)F)c(N[C@@H]3CCC[C@H]3N(C)C)n2)cc1` (mixture of isomers), the inhibition at 10 µM at hERG (KCNH2) amounted to 5.9%. Also, the Papp A→B in data set [1] was found to be 4.7 ×10⁻⁶ cm/s.
As to `CC(C)N=[S+](C)([O-])c1ccc(Nc2ncc(C(F)(F)F)c(N[C@@H]3CCC[C@H]3N(C)C)n2)cc1` (mixture of isomers), the hepatic extraction ratio in [2] was 0.78. Besides, the IC50 in data set [3] was found to be 0.022 µM; in data set [4], 0.034 µM. On hERG (KCNH2), this molecule returned an inhibition at 10 µM of 8.4%. The Papp A→B in data set [1] stood at 6.6 ×10⁻⁶ cm/s.
For `CN(C)[C@@H]1CCC[C@H]1Nc1nc(Nc2ccc([S+](C)(=N)[O-])cc2)ncc1C(F)(F)F` (mixture of isomers), the hepatic extraction ratio in data set [2] is below 0.29. Also, the IC50 in [3] stood at 0.065 µM; in data set [4], 0.32 µM. The molecule further yielded an inhibition at 10 µM at hERG (KCNH2) of 12%. Further, the Papp A→B in data set [1] is 1 ×10⁻⁶ cm/s.
A word on the Papp: it is a coefficient for how fast a substance crosses the barrier. Regarding `CN=[S+](C)([O-])c1ccc(Nc2ncc(C(F)(F)F)c(N[C@@H]3CCC[C@H]3N(C)C)n2)cc1` (stereo in doubt; (R)-14a), the Papp with MDCK was found to be 5.7 ×10⁻⁶ cm/s.
The same measure, in the same setting: with `CCN=[S+](C)([O-])c1ccc(Nc2ncc(C(F)(F)F)c(N[C@@H]3CCC[C@H]3N(C)C)n2)cc1` (stereo in doubt; (R)-14b) the figure was 9.3 ×10⁻⁶ cm/s.
Broadly, the Cmax is the maximum level reached in the sampled fluid or tissue. Broadly, the AUC(0-inf) is total exposure, with the tail of the curve extrapolated. High values mean more exposure, low ones less exposure. Usually bioavailability stands for the share of a dose that reaches the circulation, judged against a reference dose that is usually intravenous. The low end stands for little systemic uptake, the high end for much systemic uptake. Take `CN=[S+](C)([O-])c1ccc(Nc2ncc(C(F)(F)F)c(N[C@@H]3CCC[C@H]3N(C)C)n2)cc1` (stereo in doubt; (S)-14a): in [5], the clearance was 74 mL/min/kg. The Cmax in [10] amounted to 720 nM. Further, the Papp with MDCK is 5.1 ×10⁻⁶ cm/s. The molecule also returned an AUC(0-inf) in [11] of 5 µM·h. In [12], the bioavailability amounted to 100%. In data set [6], this molecule showed a fraction unbound at 1 ug/mL of 0.36. Besides, the MRT in data set [7] came to 2.3 h. In addition, the Vd in data set [8] stood at 13 L/kg. For the same molecule, the logD in data set [9] is 1.7. The Cp(f) with Rattus norvegicus was 76 nM.
For `CCN=[S+](C)([O-])c1ccc(Nc2ncc(C(F)(F)F)c(N[C@@H]3CCC[C@H]3N(C)C)n2)cc1` (stereo in doubt; (S)-14b), in the data set with MDCK, the apparent permeability (Papp) amounted to 8.3 ×10⁻⁶ cm/s.
